In ChEMBL document CHEMBL4673342, “Lipid-Lowering Activities of Cucurbitacins Isolated from Trichosanthes cucumeroides and Their Synthetic Derivatives” (2020):
Activity calls are given as the source filed them. No cut-off for these calls is given here.

Each molecule was assayed on HepG2 (assay: Induction of […] uptake in human HepG2 cells at 5 uM by DIL probe based fluorescence assay).
Format: functional, cell-based
Procedure, shortened: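 HepG2 cells (passages 4–11) in DMEM/10% FBS were treated with DMSO or compound at 5 µM, then given DiI-labelled human plasma LDL (20 µg/mL) for 3 h at 37 °C in the dark. After ice-cold PBS/0.4% albumin rinses, cell-bound dye was extracted with isopropanol and fluorescence read at 520–578 nm. Uptake rate is relative to DMSO. Positive control nagilactone B at 5 µM; n = 3.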

Row | SMILES | Activity
1 | CC(=O)OC(C)(C)CCC(=O)[C@](C)(O)[C@H]1[C@H](O)C[C@@]2(C)[C@@H]3CC=C(C(C)(C)O)[C@@H](CC(=O)O)[C@]3(C)C(=O)C[C@]12C | Active
2 | CC(=O)O[C@@H]1C[C@@]2(C)[C@@H]3CC=C4[C@@H](CC(=O)[C@H](OC(C)=O)C4(C)C)[C@]3(C)C(=O)C[C@]2(C)[C@H]1[C@@](C)(O)C(=O)CCC(C)(C)OC(C)=O | inactive
3 | CC1(C)C(=O)[C@@H](O)C[C@@H]2C1=CC[C@@H]1[C@@]2(C)C(=O)C[C@]2(C)[C@@H]([C@@](C)(O)C(=O)C[C@@H](O)C(C)(C)O)[C@H](O)C[C@@]12C | Active
4 | CC(=O)OC(C)(C)/C=C/C(=O)[C@](C)(O)[C@H]1[C@H](O)C[C@@]2(C)[C@@H]3CC=C4[C@@H](C[C@H](O)C(=O)C4(C)C)[C@]3(C)C(=O)C[C@]12C | Active
5 | CC(=O)OC(C)(C)/C=C/C(=O)[C@](C)(O)[C@H]1C(=O)C[C@@]2(C)[C@@H]3CC=C4[C@@H](CC(=O)C(=O)C4(C)C)[C@]3(C)C(=O)C[C@]12C | inactive
6 | CC1(C)C(=O)[C@@H](O)C[C@@H]2C1=C[C@H](O)[C@@H]1[C@@]2(C)C(=O)C[C@]2(C)[C@@H](C=O)[C@H](O)C[C@@]12C | Active
7 | CO[C@@H](CC(=O)[C@](C)(O)[C@H]1[C@H](O)C[C@@]2(C)[C@@H]3CC=C4[C@@H](C[C@H](O)C(=O)C4(C)C)[C@]3(C)C(=O)C[C@]12C)C(C)(C)O | Active
8 | CC(=O)OC(C)(C)CCC(=O)[C@](C)(O)[C@H]1[C@H](O)C[C@@]2(C)[C@@H]3[C@@H](O)C=C4[C@@H](CC(=O)[C@@H](O)C4(C)C)[C@]3(C)C(=O)C[C@]12C | Active
9 | CC(C)(O)/C=C/C(=O)[C@](C)(O)[C@H]1[C@H](O)C[C@@]2(C)[C@@H]3CC=C4[C@@H](C[C@H](O)[C@@H](O)C4(C)C)[C@]3(C)C(=O)C[C@]12C | Active
10 | CC(=O)OC(C)(C)/C=C/C(=O)[C@](C)(O)[C@H]1[C@H](O)C[C@@]2(C)[C@@H]3[C@@H](O)C=C4[C@@H](C[C@H](O)C(=O)C4(C)C)[C@]3(C)C(=O)C[C@]12C | Active
11 | CC(=O)O[C@@H]1C[C@@]2(C)[C@@H]3CC=C4[C@@H](CC(=O)[C@H](O)C4(C)C)[C@]3(C)C(=O)C[C@]2(C)[C@H]1[C@@](C)(O)C(=O)CCC(C)(C)OC(C)=O | inactive
12 | CC(=O)OC(C)(C)CCC(=O)[C@](C)(O)[C@H]1C(=O)C[C@@]2(C)[C@@H]3CC=C4[C@@H](C[C@H](O)C(=O)C4(C)C)[C@]3(C)C(=O)C[C@]12C | inactive
13 | CC(=O)OC(C)(C)/C=C/C(=O)[C@](C)(O)[C@H]1[C@H](O)C[C@@]2(C)[C@@H]3CC=C4[C@@H](C[C@H](OC(=O)c5ccccc5)C(=O)C4(C)C)[C@]3(C)C(=O)C[C@]12C | inactive
14 | CC(=O)OC(C)(C)CCC(=O)[C@](C)(O)[C@H]1[C@H](OC(=O)c2ccccc2)C[C@@]2(C)[C@@H]3CC=C4[C@@H](C[C@H](OC(=O)c5ccccc5)C(=O)C4(C)C)[C@]3(C)C(=O)C[C@]12C | inactive
15 | CC(=O)OC(C)(C)CCC(=O)[C@](C)(O)[C@H]1[C@H](O)C[C@@]2(C)[C@@H]3CC=C4[C@@H](C[C@H](OC(=O)CCC(=O)O)C(=O)C4(C)C)[C@]3(C)C(=O)C[C@]12C | inactive
16 | CC(=O)OC(C)(C)CCC(=O)[C@](C)(O)[C@H]1[C@H](O)C[C@@]2(C)[C@@H]3[C@@H](O)C=C4[C@@H](C[C@H](O)C(=O)C4(C)C)[C@]3(C)C(=O)C[C@]12C | Active
17 | CC(=O)O[C@H]1C[C@@H]2C(=CC[C@@H]3[C@@]2(C)C(=O)C[C@]2(C)[C@@H]([C@@](C)(O)C(=O)/C=C/C(C)(C)OC(C)=O)[C@H](O)C[C@@]32C)C(C)(C)C1=O | inactive
18 | CC(=O)OC(C)(C)/C=C/C(=O)[C@](C)(O)[C@H]1[C@H](O)C[C@@]2(C)[C@@H]3CC=C4[C@@H](C[C@H](OC5O[C@H](CO)[C@@H](O)[C@H](O)[C@H]5C)C(=O)C4(C)C)[C@]3(C)C(=O)C[C@]12C (stereo not given in full) | Active
19 | CC(=O)O[C@@H]1C[C@@]2(C)[C@@H]3CC=C4[C@@H](CC(=O)[C@H](OC(C)=O)C4(C)C)[C@]3(C)C(=O)C[C@]2(C)[C@H]1[C@@](C)(O)C(=O)/C=C/C(C)(C)OC(C)=O | inactive
20 | CC(=O)OC(C)(C)CCC(=O)[C@](C)(O)[C@H]1[C@H](O)C[C@@]2(C)[C@@H]3CC=C4[C@@H](C[C@H](OC5O[C@H](CO)[C@@H](O)[C@H](O)[C@H]5C)C(=O)C4(C)C)[C@]3(C)C(=O)C[C@]12C (stereo not given in full) | Active
21 | CC(=O)O[C@H]1C(=O)C[C@@H]2C(=CC[C@@H]3[C@@]2(C)C(=O)C[C@]2(C)[C@@H]([C@@](C)(O)C(=O)CCC(C)(C)OC(C)=O)[C@H](O)C[C@@]32C)C1(C)C | inactive
22 | CC(=O)O[C@@H]1C[C@@]2(C)[C@@H]3CC=C4[C@@H](CC(=O)[C@H](O)C4(C)C)[C@]3(C)C(=O)C[C@]2(C)[C@H]1[C@@](C)(O)C(=O)/C=C/C(C)(C)OC(C)=O | inactive
23 | CC(=O)OC(C)(C)CCC(=O)[C@](C)(O)[C@H]1[C@H](O)C[C@@]2(C)[C@@H]3CC=C(C(C)(C)C(=O)O)[C@@H](CC(=O)O)[C@]3(C)C(=O)C[C@]12C | Active

Row | SMILES | Activity
24 | CC(=O)O[C@@H]1C[C@@]2(C)[C@@H]3CC=C4[C@@H](C[C@H](O)C(=O)C4(C)C)[C@]3(C)C(=O)C[C@]2(C)[C@H]1[C@@](C)(O)C(=O)/C=C/C(C)(C)OC(C)=O | inactive
25 | CC(C)(O)CCC(=O)[C@](C)(O)[C@H]1[C@H](O)C[C@@]2(C)[C@@H]3CC=C4[C@@H](C=C(O)C(=O)C4(C)C)[C@]3(C)C(=O)C[C@]12C | Active
26 | CC(=O)OC(C)(C)CCC(=O)[C@](C)(O)[C@H]1[C@H](O)C[C@@]2(C)[C@@H]3CC=C4[C@@H](C[C@H](O)C(=O)C4(C)C)[C@]3(C)C(=O)C[C@]12C | Active
27 | CC(=O)OC(C)(C)/C=C/C(=O)[C@](C)(O)[C@H]1[C@H](O)C[C@@]2(C)[C@@H]3[C@@H](O)C=C4[C@@H](CC(=O)[C@H](O)C4(C)C)[C@]3(C)C(=O)C[C@]12C | Active
28 | CC(C)(O)/C=C/C(=O)[C@](C)(O)[C@H]1[C@H](O)C[C@@]2(C)[C@@H]3CC=C4[C@@H](CC(O)C(=O)C4(C)C)[C@]3(C)C(=O)C[C@]12C (stereo not given in full) | Active
29 | CO[C@H](CC(=O)[C@](C)(O)[C@H]1[C@H](O)C[C@@]2(C)[C@@H]3CC=C4[C@@H](C[C@H](O)C(=O)C4(C)C)[C@]3(C)C(=O)C[C@]12C)C(C)(C)O | Active
30 | CC(=O)O[C@H]1C(=O)C[C@@H]2C(=CC[C@@H]3[C@@]2(C)C(=O)C[C@]2(C)[C@@H]([C@@](C)(O)C(=O)/C=C/C(C)(C)OC(C)=O)[C@H](O)C[C@@]32C)C1(C)C | inactive
31 | CC(=O)OC(C)(C)CCC(=O)[C@](C)(O)[C@H]1[C@H](O)C[C@@]2(C)[C@@H]3[C@@H](O)C=C4[C@@H](CC(=O)[C@H](O)C4(C)C)[C@]3(C)C(=O)C[C@]12C | Active
32 | CC(=O)OC(C)(C)[C@@H](O)CC(=O)[C@](C)(O)[C@H]1[C@H](O)C[C@@]2(C)[C@@H]3[C@@H](O)C=C4[C@@H](CC(=O)[C@@H](O)C4(C)C)[C@]3(C)C(=O)C[C@]12C | Active
33 | CC(C)(O)/C=C/C(=O)[C@](C)(O)[C@H]1[C@H](O)C[C@@]2(C)[C@@H]3CC=C4[C@@H](C=C(O)C(=O)C4(C)C)[C@]3(C)C(=O)C[C@]12C | Active
34 | CC(=O)OC1C[C@@H]2C(=CC(=O)[C@@H]3[C@@]2(C)C(=O)C[C@]2(C)[C@@H]([C@@](C)(O)C(=O)CCC(C)(C)OC(C)=O)[C@H](OC(C)=O)C[C@@]32C)C(C)(C)C1O (stereo not given in full) | Active
35 | CC(C)(O)CCC(=O)[C@](C)(O)[C@H]1[C@H](O)C[C@@]2(C)[C@@H]3CC=C4[C@@H](C[C@H](O)C(=O)C4(C)C)[C@]3(C)C(=O)C[C@]12C | Active
36 | CC(=O)OC(C)(C)CCC(=O)[C@](C)(O)[C@H]1[C@H](O)C[C@@]2(C)[C@@H]3CC=C4[C@@H](C[C@H](OC(=O)c5ccccc5)C(=O)C4(C)C)[C@]3(C)C(=O)C[C@]12C | inactive
37 | CC(=O)OC(C)(C)CCC(=O)[C@](C)(O)[C@H]1C(=O)C[C@@]2(C)[C@@H]3CC=C4[C@@H](CC(=O)C(=O)C4(C)C)[C@]3(C)C(=O)C[C@]12C | inactive
38 | CC(=O)OC(C)(C)/C=C/C(=O)[C@](C)(O)[C@H]1C(=O)C[C@@]2(C)[C@@H]3CC=C4[C@@H](C[C@H](O)C(=O)C4(C)C)[C@]3(C)C(=O)C[C@]12C | inactive
39 | CC(=O)OC(C)(C)/C=C/C(=O)[C@](C)(O)[C@H]1[C@H](O)C[C@@]2(C)[C@@H]3CC=C4[C@@H](CC(=O)[C@H](O)C4(C)C)[C@]3(C)C(=O)C[C@]12C | Active
40 | CC(=O)OC(C)(C)CCC(=O)[C@](C)(O)[C@H]1[C@H](O)C[C@@]2(C)[C@@H]3CC=C4[C@@H](CC(=O)OC4(C)C)[C@]3(C)C(=O)C[C@]12C | Active
41 | CC(=O)O[C@H]1C[C@@H]2C(=CC[C@@H]3[C@@]2(C)C(=O)C[C@]2(C)[C@@H]([C@@](C)(O)C(=O)/C=C/C(C)(C)OC(C)=O)[C@H](OC(=O)O)C[C@@]32C)C(C)(C)C1=O | inactive
42 | CCC(=O)O[C@H]1C[C@@H]2C(=CC[C@@H]3[C@@]2(C)C(=O)C[C@]2(C)[C@@H]([C@@](C)(O)C(=O)CCC(C)(C)OC(C)=O)[C@H](OC(=O)CC)C[C@@]32C)C(C)(C)C1=O | inactive
43 | CC(=O)O[C@H]1C[C@@H]2C(=CC[C@@H]3[C@@]2(C)C(=O)C[C@]2(C)[C@@H]([C@@](C)(O)C(=O)CCC(C)(C)OC(C)=O)[C@H](OC(C)=O)C[C@@]32C)C(C)(C)C1=O | inactive
44 | CC(=O)OC(C)(C)/C=C/C(=O)[C@](C)(O)[C@H]1[C@H](OC(=O)c2ccccc2)C[C@@]2(C)[C@@H]3CC=C4[C@@H](C[C@H](OC(=O)c5ccccc5)C(=O)C4(C)C)[C@]3(C)C(=O)C[C@]12C | inactive
45 | CC(=O)OC(C)(C)[C@H](O)CC(=O)[C@](C)(O)[C@H]1[C@H](O)C[C@@]2(C)[C@@H]3[C@@H](O)C=C4[C@@H](CC(=O)[C@@H](O)C4(C)C)[C@]3(C)C(=O)C[C@]12C | Active
